Compounds with a hit are over-represented: about 2.4% of the library has one in this group of screens.
Yeast growth inh: chemicals that inhibit yeast BB579 growth in restrictive medium (lifespan-shortening candidates); AID 804; inhibition, % at 10 µM; S. cerevisiae BB579 growth, OD615, 48 h; actives 0.51% (n = 140,000);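 active = inhibition above a set limit, 3 SD over the mean compound inhibition, cut at about 44% in these data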
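System: Saccharomyces cerevisiae DeaD strain BB579, replicative lifespan model yeast | Buffer or medium: Restrictive glucose-based CSMM-D medium | Times: 4 h preincubation and 48 h exposure at 30 °C | Detection: OD615 turbidity measurement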
Arbovirus anti: arbovirus infection inhibition | actives 0.37% (n = 200,000) | arbovirus infection cell-based antiviral screen | inhibition, % at 10 µM; in the data active = inhibition above about 30%
Efa HMGR inh: inhibitors of class II HMG-CoA reductase from Enterococcus faecalis. actives 0.41% (n = 190,000). purified E. faecalis HMGR, NADPH absorbance 340 nm kinetic. inhibition, % at 10 µM. AID 1066;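 active = inhibition above a set limit, the median over all tested compounds plus 3 SD, cut at about 9.5% in these data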;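 note: enzyme runs in reverse so mevalonate oxidation gives rising NADPH absorbance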
Rad51 HR inh: blocks human Rad51 in homologous recombination; Q06609; inhibition, % at 10 µM; actives 0.085% (n = 200,000); hRad51 DNA strand exchange, fluorescence dequenching;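 active = inhibition above 40% at the single screening dose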
Target sequence (Q06609 whole entry, looked up): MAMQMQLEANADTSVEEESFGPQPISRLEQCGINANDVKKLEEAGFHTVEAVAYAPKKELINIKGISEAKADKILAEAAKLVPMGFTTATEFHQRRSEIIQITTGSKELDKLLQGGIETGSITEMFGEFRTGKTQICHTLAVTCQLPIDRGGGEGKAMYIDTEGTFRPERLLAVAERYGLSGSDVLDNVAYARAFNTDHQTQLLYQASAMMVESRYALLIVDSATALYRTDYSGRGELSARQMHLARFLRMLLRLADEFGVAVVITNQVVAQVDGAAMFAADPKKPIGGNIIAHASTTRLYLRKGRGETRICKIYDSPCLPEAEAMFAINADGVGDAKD
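System: human Rad51 nucleoprotein filaments preassembled on unlabelled ssDNA. Reagent: labelled 47-mer dsDNA for strand exchange. Schedule: 30-min compound preincubation and 15-min exchange, both room temperature. Measured by: FRET fluorescence dequenching, excitation 485 nm, emission 520 nm. Read-out: Fluorescence-based percent inhibition, control- and blank-normalised. Benchmarks: plate controls and plate blanks.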
Yeast life ext: extends the lifespan of yeast. AID 775. actives 0.68% (n = 130,000). S. cerevisiae growth with nicotinamide, OD615; deaD strain in restrictive glucose medium. inhibition of the nicotinamide effect, % at 10 µM;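 active = inhibition above a set limit, placed 3 SD over the median of all compounds, cut at about 26% in these data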
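Assay system: engineered S. cerevisiae DeaD replicative-lifespan strain, galactose-grown log-phase cells; Buffer or medium: CSMM-D glucose medium, restrictive; Probe or stimulus: nicotinamide 1.5 mM; Compound: single dose 10 µM compound, 0.25% DMSO; Schedule: 4 h preincubation then 48 h treatment at 30 °C; Technique: OD615 measurement.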
Measles CPE: protection of cells from measles virus | Measles virus-infected cells, CPE protection, absorbance | protection (pct of control), % at 4 µM | actives 1.5% (n = 140,000); in the data active = protection mostly above about 24%, no sharp cut-off; inactive = mostly below about 26%
Numbers stand for hits; – = inactive; · = not tested or not shown; ! = not active in a repeat.

SMILES | Yeast growth inh | Arbovirus anti | Efa HMGR inh | Rad51 HR inh | Yeast life ext | Measles CPE
CCc1nc2ccccc2c(=O)n1NC(=O)c1c(O)c2cccc3c2n(c1=O)CCC3 | 83 | – | – | – | – | –
CC(C)(C)NC(=O)CSc1nc2ccc(NC(=O)CSc3nnnn3Cc3ccccc3)cc2s1 | – | – | – | – | – | 44
O=C(Nc1ccc(F)cc1)C1CCC(CNc2c(N3CCCCC3)c(=O)c2=O)CC1 (configuration not stated) | · | · | · | – | · | ·
CCCC(C)NC(=O)CSc1nc2ccc(C)cc2[nH]1 (configuration not stated) | · | – | – | – | · | ·
CCCCCC/C=C/c1ccc(OC)c([C@H]2[C@H]3C=CC[C@@H](C)[C@@H]3C(=O)N2Cc2ccccc2)c1 | · | · | · | – | · | ·
CCCc1nn2c(N)c(/C=C3\C=Nc4ccccc43)c(=O)nc2s1 | – | 71 | – | – | – | –
O=C(CN1C(=O)C2CC=CCC2C1=O)Nc1nccs1 (configuration not stated) | – | – | – | 52 | · | –
CCCN1C(=O)/C(=N\OCC(=O)NC23CC4CC(CC(C4)C2)C3)c2ccccc21 | – | – | – | – | – | –
COc1cc(/C=C2\SC(=S)N(NS(=O)(=O)c3ccccc3)C2=O)cc(OC)c1OC | · | · | · | – | · | ·
COc1ccccc1Oc1c(C)oc2cc(OC(=O)c3ccco3)ccc2c1=O | – | – | – | – | – | –
Cc1ccc(-c2c(=O)n(OCc3ccccn3)c3ccccc3[n+]2[O-])cc1 | – | – | – | – | – | –
CCOC(=O)c1ccc(-n2c(O)c(/C=N/NC(=O)C3COc4ccccc4O3)c3ccccc3c2=O)cc1 (configuration not stated) | – | – | – | – | – | –
S=C1SCN(Cc2cccnc2)CN1Cc1ccccc1 | · | – | – | – | · | ·
CNc1nc(N)nc(-c2cc(Cl)ccc2OC)n1 | · | – | – | – | · | ·
O=[N+]([O-])c1cccc(/C=N\N=C2c3ccccc3-c3ccccc32)c1O | – | 39.8 | – | – | – | –
CCOC(=O)N1C(=O)C2(CCCCC2)N(c2ccccc2Cl)C1=S | – | – | – | – | 37 | –
CCn1c(C)nc2cc(C(=O)N/N=C/c3ccc(N4CCOCC4)cc3)ccc21 | · | – | – | – | · | ·
Cc1ccc2nc(N3C(=O)C(O)=C(C(=O)c4cc5ccccc5o4)C3c3cccs3)sc2c1 (configuration not stated) | – | 32 | – | · | – | –
COCCCN1C(=O)C(=O)/C(=C(/O)c2ccc(OC)cc2)C1c1ccc(O)c(OC)c1 (configuration not stated) | – | – | 12 | – | – | –
COc1ccc(OC)c(-c2cc(C(F)(F)F)c3c(n2)sc2c(O)cc(=O)[nH]c23)c1 | – | – | – | – | – | –
Cc1cc(N2C(=O)C3C4CC(C(Br)C4Br)C3C2=O)no1 (configuration not stated) | – | – | – | – | – | 32
COc1ccc(/C=C/C(=O)NC(C)CCc2ccccc2)cc1OC (configuration not stated) | · | – | – | – | · | ·
CCC1(C(=O)OC)NC(c2ccco2)C2C(=O)N(c3ccccc3)C(=O)C21 (configuration not stated) | – | – | – | – | – | 78.4
O=C(NCCC1=CCCCC1)C1CCN(C(=O)Cc2ccccc2)CC1 | · | – | – | – | · | ·
CCCCCCc1cc2cc(C(=O)Nc3cccc(OC)c3)c(=O)oc2cc1O | – | – | – | – | – | –
SMILES | Yeast growth inh | Arbovirus anti | Efa HMGR inh | Rad51 HR inh | Yeast life ext | Measles CPE
Oc1ccc(C=Nc2ccc3ncccc3c2)c(O)c1 | – | – | – | – | – | –
O=C(Cc1n[nH]c(=O)c2ccccc12)NCc1ccccn1 | – | – | 10 | – | – | –
CCN(CC)S(=O)(=O)c1ccc(/C=C/C(=O)Nc2ccc(N3CCOCC3)cc2)cc1 | · | · | · | – | · | ·
C=CCn1c(SC(C)C(N)=O)nc2sc(CC)cc2c1=O (configuration not stated) | · | 32 | – | – | · | ·
CCCS(=O)(=O)N1CCCC(C(=O)N2CCN(C(=O)OCC)CC2)C1 (configuration not stated) | – | – | – | 69 | – | –
NC(=S)NC(=O)/C=C/c1ccccc1 | · | – | – | 41 | · | ·
O=C/C(=C\Nc1ccc(Cl)cn1)c1nc2cc(Cl)ccc2o1 | – | 30 | – | – | – | –
CCO[C@@H]1OC(C(=O)Nc2ccccc2)=C[C@H](c2ccc(C(F)(F)F)cc2)[C@H]1CCCO | · | – | 12 | – | · | ·
O=C(Cn1ncc2ccccc21)N1CCc2ccccc21 | – | – | – | – | – | 45
O=C(O)CC/C(=C\c1ccc(N2CCCC2)c([N+](=O)[O-])c1)c1nc2ccccc2s1 | · | 54 | – | – | · | ·
N#C/C(=C\c1ccccc1)C(=O)N(c1ccccn1)C1CCCCC1 | – | – | – | – | 63 | –
Clc1ccc2nc(N3CCNCC3)nc(-c3ccccc3)c2c1 | – | – | – | – | – | –
COc1ccc(/C=N/NC(=O)c2nn(-c3ccccc3)c(=O)c3c(N)scc23)cc1 | – | – | – | – | – | 51
CC1(C)CC(NCc2ccc3c(c2)OCO3)CCO1 (configuration not stated) | – | – | – | – | – | –
O=C(Nc1cccnc1)c1c(O)c2cccc3c2n(c1=O)CC3 | – | – | – | – | 62 | –
O=C(O)CSc1nc(C(F)(F)F)cc(=O)n1-c1ccccc1 | – | – | – | – | – | 49
Cc1ccc(NC(=O)COC(=O)CN2C(=O)NC(C)(C)C2=O)cc1S(=O)(=O)N1CCOCC1 | · | – | 9.7 | – | · | ·
Nc1nn2cc(-c3ccccc3)nc2c2ccccc12 | · | – | 11 | – | · | ·
Cc1onc(-c2c(Cl)cccc2Cl)c1C(=O)Nn1cnnc1 | – | – | – | 44 | – | –
COc1ccc(C2CC(=O)C=C(NCc3ccc4c(c3)OCO4)C2)cc1 (configuration not stated) | · | · | · | – | · | ·
CC12CCC(C(=O)Nc3ccccc3Cl)(C(Br)C1=O)C2(C)C (configuration not stated) | – | – | – | · | – | 36
O=S(=O)(NC1CC2CCC1C2)c1ccc(Br)s1 (configuration not stated) | 98.0 | – | – | – | – | –
COc1ccc2c(c1)C1CC(C)(NC(=O)C1S(=O)(=O)c1ccc(F)cc1)O2 (configuration not stated) | – | – | – | – | – | 69
CC(=O)Nc1ccc(S(=O)(=O)N2CCN(c3ccccn3)CC2)cc1 | – | – | – | – | – | –
Cc1oc(C(C)(C)C)cc1C(=O)N1CCCC1C(=O)O (configuration not stated) | – | – | – | – | · | 25.9
SMILES | Yeast growth inh | Arbovirus anti | Efa HMGR inh | Rad51 HR inh | Yeast life ext | Measles CPE
COc1ccc(CCNC(=O)c2ccccc2SC)cc1 | · | – | – | – | · | ·
Cc1cc(/C=C2/C(=N)N3C(=NC2=O)SN=C3S(C)(=O)=O)c(C)n1-c1ccccc1F | · | – | – | – | · | ·
O=C(O)c1cc(-c2ccco2)nc2ccc(Br)cc12 | – | – | – | – | 35.7! | –
Cn1c(N)c(C(=O)c2ccc(F)cc2F)c(=O)n(C)c1=O | – | – | – | – | 40 | –
C[C@]1(C(=O)NCc2cc(F)cc(C(F)(F)F)c2)C=C[C@@H](Cc2ccccc2)N1C(=O)c1ccccc1 | – | – | – | – | – | –
Cc1cc(N/N=C/c2ccncc2)c([N+](=O)[O-])cc1[N+](=O)[O-] | · | · | · | – | · | ·
O=C1CCc2cc(S(=O)(=O)NC(C(=O)NCc3cccnc3)c3ccccc3)ccc2N1 (configuration not stated) | – | – | – | – | – | –

Compound activity from PubChem BioAssay.
